Test results from ChEMBL document CHEMBL1129435, “Acyclic nucleotide analogs derived from 8-azapurines: synthesis and antiviral activity” (J Med Chem, 1996).
Converted amounts (≈) assume the structure as drawn.

system: Moloney murine sarcoma virus; experiment: Compound was tested for anti-retroviral activity against moloney murine sarcoma virus (MSV) in murine C3H/3T3 embryo fibroblast cell culture; format: functional, organism-based; details: not given
In short: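 C3H/3T3 fibroblasts were seeded at 5 × 10⁵ cells/mL. After 24 h they were infected with 80 focus-forming units of MSV for 90-120 min at 37 °C; the virus came from tumours induced by intramuscular inoculation of 3-day-old NMRI mice. The medium was then replaced with fresh medium containing various compound concentrations. Transformation was scored microscopically after 6 days.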

Row | SMILES | IC50
1 | Nc1nc(O)c2nn(CCOCP(=O)(O)O)nc2n1 | > 40 µg/mL
2 | C[C@H](Cn1nc2nc(N)nc(N)c2n1)OCP(=O)(O)O | 28.4 µg/mL (≈ 93.7 µM)
3 | C[C@H](Cn1nc2nc(N)nc(O)c2n1)OCP(=O)(O)O | > 40 µg/mL
4 | Nc1ncnc2nn(C[C@@H](CF)OCP(=O)(O)O)nc12 | 13.1 µg/mL (≈ 42.8 µM)
5 | Nc1ncnc2c1nnn2C[C@@H](CF)OCP(=O)(O)O | > 200 µg/mL
6 | Nc1nc(N)c2nn(C[C@@H](CF)OCP(=O)(O)O)nc2n1 | > 200 µg/mL

system: Human immunodeficiency virus 1; experiment: Inhibition of human immunodeficiency virus-1 (HIV-1) induced cytopathicity in CEM cells; format: functional, organism-based; details: Human immunodeficiency virus 1, CCRF-CEM
In short: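 CEM cells (~3 × 10⁵ cells/mL) were infected with HIV-1(IIIB) at 100 CCID50 per µL. Infected cells were plated with compound dilutions and incubated 4 days at 37 °C. Giant cell formation was then examined microscopically.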

Row | SMILES | IC50
7 | Nc1nc(O)c2nn(CCOCP(=O)(O)O)nc2n1 | > 100 µg/mL
8 | C[C@H](Cn1nc2nc(N)nc(N)c2n1)OCP(=O)(O)O | > 100 µg/mL
9 | C[C@H](Cn1nc2nc(N)nc(O)c2n1)OCP(=O)(O)O | 20 µg/mL (≈ 65.7 µM)
10 | Nc1ncnc2c1nnn2C[C@@H](CF)OCP(=O)(O)O | > 100 µg/mL
11 | Nc1nc(N)c2nn(C[C@@H](CF)OCP(=O)(O)O)nc2n1 | > 100 µg/mL

system: Human immunodeficiency virus 2; experiment: Inhibition of human immunodeficiency virus-2 (HIV-2) induced cytopathicity in CEM cells; format: functional, organism-based; details: Human immunodeficiency virus 2, CCRF-CEM

Row | SMILES | IC50
12 | Nc1nc(O)c2nn(CCOCP(=O)(O)O)nc2n1 | > 100 µg/mL
13 | C[C@H](Cn1nc2nc(N)nc(N)c2n1)OCP(=O)(O)O | > 100 µg/mL
14 | C[C@H](Cn1nc2nc(N)nc(O)c2n1)OCP(=O)(O)O | 20 µg/mL (≈ 65.7 µM)
15 | Nc1ncnc2c1nnn2C[C@@H](CF)OCP(=O)(O)O | > 100 µg/mL
16 | Nc1nc(N)c2nn(C[C@@H](CF)OCP(=O)(O)O)nc2n1 | > 100 µg/mL

system: not listed separately; experiment: Antiviral activity against herpes simplex virus-1 KOS in E6SM cell culture; format: functional, cell-based; details: Human alphaherpesvirus 1, E6SM
In short: (§1)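 Confluent cell monolayers in microtiter trays were inoculated with 100 CCID50 of virus. After 1 h adsorption the residual virus was removed. Cells were then incubated with serial compound concentrations (400, 200, 100, ... µg/mL). Cytopathicity was scored once it was complete in untreated infected controls. The value is the 50% inhibitory concentration, or the concentration reducing plaque formation by 50%, in µg/mL.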

Row | SMILES | IC50
17 | Nc1nc(O)c2nn(CCOCP(=O)(O)O)nc2n1 | > 400 µg/mL
18 | C[C@H](Cn1nc2nc(N)nc(N)c2n1)OCP(=O)(O)O | > 100 µg/mL
19 | C[C@H](Cn1nc2nc(N)nc(O)c2n1)OCP(=O)(O)O | > 100 µg/mL
20 | Nc1ncnc2nn(C[C@@H](CF)OCP(=O)(O)O)nc12 | > 40 µg/mL
21 | Nc1ncnc2c1nnn2C[C@@H](CF)OCP(=O)(O)O | > 400 µg/mL
22 | Nc1nc(N)c2nn(C[C@@H](CF)OCP(=O)(O)O)nc2n1 | > 400 µg/mL

system: Human alphaherpesvirus 1; experiment: Antiviral activity against thymidine kinase deficient herpes simplex virus-1 HSV-1 TK- B2006 strain in E6SM cell culture; format: functional, organism-based; details: Human alphaherpesvirus 1, E6SM; in short: as §1

Row | SMILES | IC50
23 | Nc1nc(O)c2nn(CCOCP(=O)(O)O)nc2n1 | > 400 µg/mL
24 | C[C@H](Cn1nc2nc(N)nc(N)c2n1)OCP(=O)(O)O | 200 µg/mL (≈ 660 µM)
25 | C[C@H](Cn1nc2nc(N)nc(O)c2n1)OCP(=O)(O)O | > 400 µg/mL
26 | Nc1ncnc2nn(C[C@@H](CF)OCP(=O)(O)O)nc12 | > 40 µg/mL
27 | Nc1ncnc2c1nnn2C[C@@H](CF)OCP(=O)(O)O | > 400 µg/mL
28 | Nc1nc(N)c2nn(C[C@@H](CF)OCP(=O)(O)O)nc2n1 | > 400 µg/mL

system: not listed separately; experiment: Antiviral activity against thymidine kinase deficient herpes simplex virus-1 HSV-1 TK- VMW-1837 strain in E6SM cell culture; format: functional, cell-based; details: Human alphaherpesvirus 1, E6SM; in short: as §1

Row | SMILES | IC50
29 | Nc1nc(O)c2nn(CCOCP(=O)(O)O)nc2n1 | > 300 µg/mL
30 | C[C@H](Cn1nc2nc(N)nc(N)c2n1)OCP(=O)(O)O | > 200 µg/mL
31 | C[C@H](Cn1nc2nc(N)nc(O)c2n1)OCP(=O)(O)O | > 400 µg/mL
32 | Nc1ncnc2c1nnn2C[C@@H](CF)OCP(=O)(O)O | > 400 µg/mL
33 | Nc1nc(N)c2nn(C[C@@H](CF)OCP(=O)(O)O)nc2n1 | > 400 µg/mL

system: Vaccinia virus; experiment: Antiviral activity against vaccinia virus (VV) in E6SM cell culture; format: functional, organism-based; details: Orthopoxvirus vaccinia

Row | SMILES | IC50
34 | Nc1nc(O)c2nn(CCOCP(=O)(O)O)nc2n1 | 150 µg/mL (≈ 517 µM)
35 | C[C@H](Cn1nc2nc(N)nc(N)c2n1)OCP(=O)(O)O | > 100 µg/mL
36 | C[C@H](Cn1nc2nc(N)nc(O)c2n1)OCP(=O)(O)O | > 400 µg/mL
37 | Nc1ncnc2nn(C[C@@H](CF)OCP(=O)(O)O)nc12 | > 40 µg/mL
38 | Nc1ncnc2c1nnn2C[C@@H](CF)OCP(=O)(O)O | > 400 µg/mL
39 | Nc1nc(N)c2nn(C[C@@H](CF)OCP(=O)(O)O)nc2n1 | > 400 µg/mL

system: Human alphaherpesvirus 2; experiment: Antiviral activity in herpes simple virus-2 (HSV-2) Lyons strain in E6SM cell culture; format: functional, organism-based; details: Human alphaherpesvirus 2, E6SM; in short: as §1

Row | SMILES | IC50
40 | Nc1nc(O)c2nn(CCOCP(=O)(O)O)nc2n1 | > 300 µg/mL
41 | C[C@H](Cn1nc2nc(N)nc(N)c2n1)OCP(=O)(O)O | > 200 µg/mL
42 | C[C@H](Cn1nc2nc(N)nc(O)c2n1)OCP(=O)(O)O | > 400 µg/mL
43 | Nc1ncnc2c1nnn2C[C@@H](CF)OCP(=O)(O)O | > 400 µg/mL

system: Human alphaherpesvirus 3; experiment: Antiviral activity in TK+ varicella zoster virus (VZV) YS strain in HEL cell culture; format: functional, organism-based; details: Human alphaherpesvirus 3, HEL

Row | SMILES | IC50
44 | Nc1nc(O)c2nn(CCOCP(=O)(O)O)nc2n1 | 40 µg/mL (≈ 138 µM)
45 | C[C@H](Cn1nc2nc(N)nc(N)c2n1)OCP(=O)(O)O | > 50 µg/mL
46 | C[C@H](Cn1nc2nc(N)nc(O)c2n1)OCP(=O)(O)O | > 20 µg/mL
47 | Nc1ncnc2nn(C[C@@H](CF)OCP(=O)(O)O)nc12 | > 10 µg/mL
48 | Nc1ncnc2c1nnn2C[C@@H](CF)OCP(=O)(O)O | > 40 µg/mL
49 | Nc1nc(N)c2nn(C[C@@H](CF)OCP(=O)(O)O)nc2n1 | > 50 µg/mL

system: Human betaherpesvirus 5; experiment: Antiviral activity against cytomegalovirus (CMV) AD169 strain in HEL cell culture; format: functional, organism-based; details: Human betaherpesvirus 5, HEL; in short: as §1

Row | SMILES | IC50
50 | Nc1nc(O)c2nn(CCOCP(=O)(O)O)nc2n1 | > 100 µg/mL
51 | C[C@H](Cn1nc2nc(N)nc(N)c2n1)OCP(=O)(O)O | > 50 µg/mL
52 | C[C@H](Cn1nc2nc(N)nc(O)c2n1)OCP(=O)(O)O | > 50 µg/mL
53 | Nc1ncnc2nn(C[C@@H](CF)OCP(=O)(O)O)nc12 | > 400 µg/mL
54 | Nc1ncnc2c1nnn2C[C@@H](CF)OCP(=O)(O)O | > 40 µg/mL
55 | Nc1nc(N)c2nn(C[C@@H](CF)OCP(=O)(O)O)nc2n1 | > 50 µg/mL

system: Cytomegalovirus; experiment: Antiviral activity against cytomegalovirus (CMV) Davis strain in HEL cell culture; format: functional, organism-based; details: Human betaherpesvirus 5, HEL; in short: as §1

Row | SMILES | IC50
56 | Nc1nc(O)c2nn(CCOCP(=O)(O)O)nc2n1 | > 40 µg/mL
57 | C[C@H](Cn1nc2nc(N)nc(N)c2n1)OCP(=O)(O)O | > 50 µg/mL
58 | C[C@H](Cn1nc2nc(N)nc(O)c2n1)OCP(=O)(O)O | > 50 µg/mL
59 | Nc1ncnc2nn(C[C@@H](CF)OCP(=O)(O)O)nc12 | > 400 µg/mL
60 | Nc1ncnc2c1nnn2C[C@@H](CF)OCP(=O)(O)O | > 40 µg/mL
61 | Nc1nc(N)c2nn(C[C@@H](CF)OCP(=O)(O)O)nc2n1 | > 50 µg/mL

system: Human alphaherpesvirus 3; experiment: Antiviral activity in TK+ varicella zoster virus (VZV) 07/1 strain in HEL cell culture; format: functional, organism-based; details: Human alphaherpesvirus 3, HEL

Row | SMILES | IC50
62 | Nc1nc(O)c2nn(CCOCP(=O)(O)O)nc2n1 | > 40 µg/mL
63 | C[C@H](Cn1nc2nc(N)nc(N)c2n1)OCP(=O)(O)O | > 50 µg/mL
64 | Nc1ncnc2nn(C[C@@H](CF)OCP(=O)(O)O)nc12 | > 10 µg/mL
65 | Nc1ncnc2c1nnn2C[C@@H](CF)OCP(=O)(O)O | > 40 µg/mL
66 | Nc1nc(N)c2nn(C[C@@H](CF)OCP(=O)(O)O)nc2n1 | > 50 µg/mL

system: Human alphaherpesvirus 3; experiment: Antiviral activity in TK+ varicella zoster virus (VZV) OKA strain in HEL cell culture; format: functional, organism-based; details: Human alphaherpesvirus 3, HEL

Row | SMILES | IC50
67 | Nc1nc(O)c2nn(CCOCP(=O)(O)O)nc2n1 | 40 µg/mL (≈ 138 µM)
68 | C[C@H](Cn1nc2nc(N)nc(N)c2n1)OCP(=O)(O)O | > 50 µg/mL
69 | C[C@H](Cn1nc2nc(N)nc(O)c2n1)OCP(=O)(O)O | > 20 µg/mL
70 | Nc1ncnc2nn(C[C@@H](CF)OCP(=O)(O)O)nc12 | > 10 µg/mL
71 | Nc1ncnc2c1nnn2C[C@@H](CF)OCP(=O)(O)O | > 40 µg/mL
72 | Nc1nc(N)c2nn(C[C@@H](CF)OCP(=O)(O)O)nc2n1 | > 50 µg/mL

system: Human immunodeficiency virus 1; experiment: Inhibition of human immunodeficiency virus-1 (HIV-1) induced cytopathicity in human MT-4 cells; format: functional, organism-based; details: Human immunodeficiency virus 1, MT4
In short: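 MT-4 cells (~4 × 10⁵ cells/mL) were infected with HIV-1(IIIB) at 100 CCID50 per µL. Infected cells were seeded into wells containing compound dilutions and incubated 5 days at 37 °C. Viable cells were then counted by trypan blue exclusion in a blood cell counting chamber.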

Row | SMILES | IC50
73 | Nc1nc(O)c2nn(CCOCP(=O)(O)O)nc2n1 | > 100 µg/mL
74 | C[C@H](Cn1nc2nc(N)nc(N)c2n1)OCP(=O)(O)O | > 100 µg/mL
75 | C[C@H](Cn1nc2nc(N)nc(O)c2n1)OCP(=O)(O)O | 20 µg/mL (≈ 65.7 µM)
76 | Nc1ncnc2nn(C[C@@H](CF)OCP(=O)(O)O)nc12 | 15 µg/mL (≈ 49 µM)
